These results are taken from ChEMBL document CHEMBL4706631, “Potent and Selective Mitogen-Activated Protein Kinase Kinase 1/2 (MEK1/2) Heterobifunctional Small-molecule Degraders” (J Med Chem, 2020).

Data set [1] relates to HT-29. The data set can be described thus: Inhibition of colony formation in human HT-29 cells at 10 to 100 nM incubated for 10 days by crystal violet staining based assay. It is filed as functional, cell-based. Particulars: dose 10-100 nM, time 10.0 day. Put shortly:
(§1)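 HT-29 clonogenic assay: cells were exposed to compounds for 10 days, then fixed and stained with crystal violet. Two independent experiments.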

The test system of data set [2] is NCI-H3122. The data set can be described thus: Inhibition of ERK phosphorylation in human NCI-H3122 cells at 0.3 to 3 uM and incubated for 24 hrs by Western blot analysis. It is filed as cell-based. Particulars: dose 0.3-3 µM. Put shortly:
(§2)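 H3122 and SU-DHL-1 cells were treated with compounds, and MEK1/2, pMEK and pERK were assessed by Western blot of lysates.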
(In general: A western blot detects proteins with antibodies after separation by electrophoresis.)

The subject of data set [3] is SU-DHL-1. The data set can be described thus: Inhibition of ERK phosphorylation in human SU-DHL-1 cells at 0.3 to 3 uM and incubated for 24 hrs by Western blot analysis. The data set is classed as cell-based. Particulars: dose 0.3-3 µM. The method in brief:
as §2

Data set [4] has as its system HT-29. The data set can be described thus: Inhibition of ERK phosphorylation in human HT-29 cells incubated for 24 hrs by Western blot analysis. The data set is classed as cell-based.
Data set [5] deals with HT-29. The data set can be described thus: Inhibition of ERK phosphorylation in human HT-29 cells pre-incubated with VH032 for 2 hrs followed by compound addition at 0.1 uM and further incubated for 8 hrs by Western blot analysis. The data set is classed as cell-based.
A short description of data set [6]: Toxicity in Swiss albino mouse assessed as effect on clinical signs at 50 mg/kg, ip administered as single dose and measured up to 8 hrs. Conditions: in vivo. It is filed as organism-based.
Data set [7] is described as follows: Drug level in Swiss albino mouse plasma at 50 mg/kg, ip administered as single dose and measured up to 8 hrs by LC-MS/MS analysis. It is filed as ADME, organism-based. Conditions: in vivo.
Data set [8] concerns HT-29. The data set can be described thus: Inhibition of ERK phosphorylation in human HT-29 cells pre-incubated for 2 hrs followed by compound addition at 0.1 uM and further incubated for 8 hrs by Western blot analysis.
The nature of data set [9]: Toxicity in Swiss albino mouse assessed as induction of adverse events at 50 mg/kg, ip administered as single dose and measured up to 8 hrs. It is filed as organism-based. Conditions: in vivo.
The subject of data set [10] is HT-29. The data set can be described thus: Inhibition of ERK phosphorylation in human HT-29 cells pre-incubated with PD0325901 for 2 hrs followed by compound addition at 0.1 uM and further incubated for 8 hrs by Western blot analysis. It is filed as cell-based.
Data set [11] relates to SK-MEL-28. The data set can be described thus: Inhibition of ERK phosphorylation in human SK-MEL-28 cells at 0.0001 to 3 uM incubated for 24 hrs by Western blot analysis. It is filed as cell-based. Particulars: dose 0.0001-3 µM.
Data set [12] has as its system HT-29. The data set can be described thus: Inhibition of ERK phosphorylation in human HT-29 cells pre-incubated with MLN4924 for 2 hrs followed by compound addition at 0.1 uM and further incubated for 8 hrs by Western blot analysis. It is filed as cell-based.
Data set [13] can be described thus: Toxicity in Swiss albino mouse assessed as drug tolerability at 50 mg/kg, ip administered as single dose and measured up to 8 hrs. It is filed as organism-based. Conditions: in vivo.
Data set [14] has as its system HT-29. The data set can be described thus: Inhibition of ERK phosphorylation in human HT-29 cells pre-incubated with MG-132 for 2 hrs followed by compound addition at 0.1 uM and further incubated for 8 hrs by Western blot analysis. The data set is classed as cell-based.
For data set [15], the system named is NCI-H3122. The data set can be described thus: Antiproliferative activity against human NCI-H3122 cells at 0.014 to 3.33 uM incubated for 3 days by WST8 assay. It is filed as functional, cell-based. Conditions: dose 0.014-3.33 µM, time 3.0 day. The method in brief:
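NCI-H3122 cells were exposed to serial compound dilutions for 3 days, with WST-8 live-cell readout. Each concentration was run in triplicate. Student's t-test per concentration versus DMSO.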
(In general: Formazan colour is commonly taken as a measure of viable cells.)

For data set [16], the system named is SK-MEL-28. The data set can be described thus: Antiproliferative activity against human SK-MEL-28 cells incubated for 3 days by WST8 assay. The data set is classed as functional. Conditions: SK-MEL-28, 72 h, time 3 day.
Data set [17] deals with HT-29. The data set can be described thus: Antiproliferative activity against human HT-29 cells incubated for 3 days by WST8 assay. The data set is classed as functional. Conditions: HT-29, 72 h, time 3 day.
Data set [18] has as its system HT-29. The data set can be described thus: Inhibition of ERK phosphorylation in human HT-29 cells at 0.3 to 3 uM incubated for 24 hrs by Western blot analysis. It is filed as cell-based. Particulars: dose 0.3-3 µM.
For data set [19], the system named is HT-29. The data set can be described thus: Effect on global proteome expression in human HT-29 cells at 0.3 uM incubated for 8 hrs by mass spectrometry analysis based global proteome analysis. It is filed as functional, cell-based. The method in brief: (§3)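 HT-29 cells were treated 8 h (0.1% DMSO vehicle) and then lysed in 8 M urea/100 mM Tris pH 8.0 with sonication. Proteins were reduced with 5 mM DTT, alkylated with 15 mM IAA and digested overnight with trypsin (1:100). Peptides were analysed on a 130 min nanoLC gradient by Q Exactive HF-X data-dependent MS (top-20 HCD). Run in duplicate.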

Data set [20] has as its system HT-29. The data set can be described thus: Inhibition of colony formation in human HT-29 cells at 30 to 300 nM incubated for 10 days by crystal violet staining based assay. Conditions: dose 30-300 nM, time 10.0 day. The data set is classed as functional, cell-based. The method in brief:
as §1

Data set [21] deals with HT-29. The data set can be described thus: Effect on global proteome expression in human HT-29 cells at 0.1 uM incubated for 8 hrs by mass spectrometry analysis based global proteome analysis. The data set is classed as functional, cell-based. Put shortly: as §3
The subject of data set [22] is SU-DHL-1. The data set can be described thus: Antiproliferative activity against human SU-DHL-1 cells incubated for 3 days by WST8 assay. Particulars: SU-DHL-1, 72 h, time 3 day. The data set is classed as functional.
Data set [23] has as its system HT-29. The data set can be described thus: Inhibition of ERK phosphorylation in human HT-29 cells at 0.3 uM and further incubated for 8 hrs by Western blot analysis.
Data set [24] has as its system HT-29. The data set can be described thus: Inhibition of ERK phosphorylation in human HT-29 cells pre-incubated with POMA for 2 hrs followed by compound addition at 0.3 uM and further incubated for 8 hrs by Western blot analysis. It is filed as cell-based.
In data set [25] the test system is HT-29. The data set can be described thus: Inhibition of ERK phosphorylation in human HT-29 cells pre-incubated with MG132 for 2 hrs followed by compound addition at 0.3 uM and further incubated for 8 hrs by Western blot analysis. The data set is classed as cell-based.
In data set [26] the test system is HT-29. The data set can be described thus: Inhibition of ERK phosphorylation in human HT-29 cells pre-incubated with MLN4924 for 2 hrs followed by compound addition at 0.3 uM and further incubated for 8 hrs by Western blot analysis. The data set is classed as cell-based.
Data set [27] has as its system HT-29. The data set can be described thus: Inhibition of ERK phosphorylation in human HT-29 cells pre-incubated with PD0325901 for 2 hrs followed by compound addition at 0.3 uM and further incubated for 8 hrs by Western blot analysis. It is filed as cell-based.
The test system of data set [28] is HT-29. The data set can be described thus: Antiproliferative activity against human HT-29 cells at 0.00017 to 10 uM in presence of 100 nM PLX4032 incubated for 3 days by WST-8 assay. The data set is classed as functional, cell-based. Particulars: dose 0.00017-10 µM, time 3.0 day. Put shortly:
(§4)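 Cells grown in DMEM, RPMI-1640 or EMEM with 10% FBS and penicillin/streptomycin. They were exposed for 3 days to a dilution series of degrader combined with fixed PLX4032 (100 nM) or ZSTK474 (400 nM). Live-cell signal was read by WST-8. Triplicate points, mean ± SD of three independent experiments. Student's t-test per concentration versus DMSO.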

Data set [29] has as its system SK-MEL-28. The data set can be described thus: Antiproliferative activity against human SK-MEL-28 cells at 0.00017 to 10 uM in presence of 100 nM PLX4032 incubated for 3 days by WST-8 assay. Conditions: dose 0.00017-10 µM, time 3.0 day. The data set is classed as functional, cell-based. The method in brief:
as §4

For data set [30], the system named is HT-29. The data set can be described thus: Antiproliferative activity against human HT-29 cells at 0.00017 to 10 uM in presence of 400 nM ZSTK474 incubated for 3 days by WST-8 assay. It is filed as functional, cell-based. Conditions: dose 0.00017-10 µM, time 3.0 day. Put shortly:
as §4

Data set [31] has as its system SK-MEL-28. The data set can be described thus: Antiproliferative activity against human SK-MEL-28 cells at 0.00017 to 10 uM in presence of 400 nM ZSTK474 incubated for 3 days by WST-8 assay. The data set is classed as functional, cell-based. Particulars: dose 0.00017-10 µM, time 3.0 day. The method in brief:
as §4

Each structure is given as a SMILES string. Active and inactive are the calls of the source. The calls are words filed in the database; no cut-off is given here.

As to `Cc1ncsc1-c1ccc([C@H](C)NC(=O)[C@@H]2C[C@@H](O)CN2C(=O)[C@@H](NC(=O)CCCCCCCCCCN(C)CCCONC(=O)c2ccc(F)c(F)c2Nc2ccc(I)cc2F)C(C)(C)C)cc1`, the inhibition result in the data set on HT-29 [1], in the data set on NCI-H3122 [2], with SU-DHL-1 [3], with HT-29 [10] and in the data set on SK-MEL-28 [11] was “Active” each time. Also, the inhibition result in the data set with HT-29 [4] was “Dose-dependent effect”. The inhibition result in the data set with HT-29 [5], with HT-29 [8], in the data set on HT-29 [12] and with HT-29 [14] was “inactive” in each case. The Activity result in data set [6], in data set [9] and in data set [13] was “Non-Toxic” throughout. In addition, in data set [7], the Drug uptake result is reported as “Active”. Besides, the result with NCI-H3122 [15] was Active.
As usually defined, the GI50 is the concentration at which growth is held to half of that of the control. Lower therefore signals greater sensitivity of the cells. On to `Cc1ncsc1-c1ccc([C@H](C)NC(=O)[C@@H]2C[C@@H](O)CN2C(=O)[C@@H](NC(=O)CCCCCCCCCCNCCCONC(=O)c2ccc(F)c(F)c2Nc2ccc(I)cc2F)C(C)(C)C)cc1`, for which the GI50 in the data set with SK-MEL-28 [16] turned out to be 83 nM; in the data set on HT-29 [17], 130 nM.
As for `CN1C(=O)CCC(N2C(=O)c3ccc(NCCOCCOCCOCCOCCOCCNCCCONC(=O)c4ccc(F)c(F)c4Nc4ccc(I)cc4F)cc3C2=O)C1=O` (stereo not drawn), the inhibition entry with HT-29 [18] and with HT-29 [20] was “inactive” throughout. Besides, the outcome in the data set with HT-29 [19] was inactive.
With `Cc1ncsc1-c1ccc([C@H](C)NC(=O)[C@H]2C[C@H](O)CN2C(=O)[C@@H](NC(=O)CCCCCCCCCCCNCCCCONC(=O)c2ccc(F)c(F)c2Nc2ccc(I)cc2F)C(C)(C)C)cc1`, the inhibition entry with HT-29 [1], in the data set with HT-29 [18], with NCI-H3122 [2] and in the data set on SU-DHL-1 [3] was “inactive” each time. In addition, the result in the data set on HT-29 [21] and in the data set with NCI-H3122 [15] was inactive.
In the data set on SU-DHL-1 [22], `Cc1ncsc1-c1ccc([C@H](C)NC(=O)[C@@H]2C[C@@H](O)CN2C(=O)[C@@H](NC(=O)COCCOCCOCCNC(=O)CCc2ccc(S(=O)(=O)Nc3cc(C)c(=O)n(C)c3Nc3ccc(I)cc3F)cc2)C(C)(C)C)cc1` had a GI50 of 2400 nM.
Consider `O=C1CCC(N2C(=O)c3ccc(NCCOCCOCCOCCOCCOCCNCCCONC(=O)c4ccc(F)c(F)c4Nc4ccc(I)cc4F)cc3C2=O)C(=O)N1` (stereo not drawn), for which the inhibition entry in the data set with HT-29 [4] is “Dose-dependent effect”. In addition, the inhibition entry in the data set with HT-29 [23], in the data set with HT-29 [24], in the data set with HT-29 [25] and in the data set on HT-29 [26] was “inactive” in each case. Further, the inhibition result with HT-29 [20] and in the data set on HT-29 [27] was “Active” throughout.
Take `Cc1ncsc1-c1ccc([C@H](C)NC(=O)[C@@H]2C[C@@H](O)CN2C(=O)[C@@H](NC(=O)CCCCCCCCCCCNCCCCONC(=O)c2ccc(F)c(F)c2Nc2ccc(I)cc2F)C(C)(C)C)cc1`: the inhibition result with HT-29 [1], in the data set with NCI-H3122 [2], with SU-DHL-1 [3], with HT-29 [10] and in the data set with SK-MEL-28 [11] was “Active” each time. Also, the inhibition entry in the data set on HT-29 [4] is “Dose-dependent effect”. The outcome with HT-29 [28], in the data set with SK-MEL-28 [29], in the data set with HT-29 [30], with SK-MEL-28 [31] and in the data set with NCI-H3122 [15] was Active. For the same compound, the inhibition entry in the data set with HT-29 [5], in the data set on HT-29 [8], with HT-29 [12] and in the data set with HT-29 [14] was “inactive” in each case. For the same compound, the Activity result in data set [6], in [9] and in [13] was “Non-Toxic” throughout. In addition, in data set [7], the Drug uptake entry is listed as “Active”.
